This is a sample that favours compounds with a hit; in the whole collection about 1.4% have one here.
FXIIa inh – human FXIIa protease inhibitors, primary screen, biochemical, 1536-well; Coagulation factor XII (Homo sapiens), P00748; purified FXIIa, Boc-QGR-AMC fluorogenic substrate, 2 h; inhibition, % at 5 µM; 220,000 tested, 0.3% active; in the data active = inhibition above about 40%;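 note: 0% = enzyme with no compound and 100% = blank without enzyme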
Thrombin inh – human alpha-thrombin inhibitors, primary screen, counter-screen for coagulation protease inhibitor project, biochemical, 1536-well, fluorogenic AMC substrate; 220,000 tested, 0.26% active; AID 1046, 2008; Boc-VPR-AMC fluorogenic substrate cleavage; inhibition, % at 5 µM; Prothrombin (Homo sapiens), P00734;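 active = inhibition at or above 40%; inactive = inhibition below 40%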;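 note: 0% = enzyme with no compound and 100% = wells without enzyme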
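Material: human alpha-thrombin enzyme / Medium: pH 7.5 Tris (50 mM) with NaCl 150 mM, Tween 20 0.05% / Compound: single-point dosing at 5 µM, 0.2% DMSO / Incubation: enzyme reaction carried out at room temperature / Detection: AMC fluorescence, 355/460 nm / Read-out basis: percent inhibition scaled between no-compound controls and no-enzyme blanks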
Calpain2 inh – inhibitors of pig calpain II, primary screen, biochemical, fluorogenic peptide substrate, 1536-well. 220,000 tested, 0.37% active. purified calpain II, 30 min. inhibition, % at 16 µM;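 active = inhibition above about 50%, limit read from the data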
FXIa inh – human FXIa protease inhibitors, primary screen, biochemical, 1536-well; Coagulation factor XI (Homo sapiens), P03951; 220,000 tested, 0.14% active; inhibition, % at 5 µM; purified FXIa, Boc-Glu-Ala-Arg-AMC fluorogenic substrate;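 active = inhibition of at least 40%; inactive = inhibition below 40%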;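 note: fluorescence of freed AMC excited at 355 nm; 0% = enzyme without compound and 100% = no enzyme blank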
KLK5 inh – human KLK5 protease inhibitors, primary screen, biochemical, 1536-well; inhibition, % at 5 µM; recombinant hK5, fluorogenic AMC substrate cleavage; 210,000 tested, 0.59% active; Kallikrein-5 (Homo sapiens), Q9Y337;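 active = inhibition of 40% or more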;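 note: 0% = enzyme controls without compound and 100% = no-enzyme blanks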
Starred values were filed as active, the others as inactive; i = inactive; · = no result given.

SMILES	FXIIa inh	Thrombin inh	Calpain2 inh	FXIa inh	KLK5 inh
Cc1ccc(C(=O)O)cc1N1C(=O)c2cccc3cc(Br)cc(c23)C1=O	17	0	66*	6	-22
Clc1ccccc1-c1nc(-c2cccnc2)no1	15	16	10	9	57*
CC1OC2(OC1C)C(=O)Nc1ccccc12 (stereo unspecified)	30	1	7	6	-1
COc1ccc2cc(C3C(C#N)=C(N)OC(C)=C3C(C)=O)c(Cl)nc2c1 (stereo unspecified)	33	27	7	21	42*
CCOc1cc2c(C#N)c(N3CCOCC3)nc(N)c2c(N)n1	0	2	i	-3	110*
COC(=O)c1cccc(NC(=O)NC(=O)c2ccc(Cl)cc2)c1	24	12	42	11	70*
COc1ccc2c(c1)C(c1ccc([N+](=O)[O-])cc1)=NNC(c1ccco1)=N2	8	5	20	-3	42*
O=c1[nH]c(-[n+]2ccccc2)c(/C=N/NC([S-])=Nc2ccccc2)s1	3	-5	-14	-12	44*
Cc1c(C(=O)N(Cc2ccccc2)Cc2cccs2)cnn1-c1ccc(Cl)cc1	107*	9	47	21	44*
Cc1cccc(OCc2n[nH]c(=S)n2C2CCCCC2)c1	6	-2	61*	22	-5
Cc1ccc(NC(=O)CCNC(=O)c2ccco2)cc1	12	0	15	9	-22
CN(C)C(=O)COC(=O)c1ccccc1OCC(=O)Nc1ccc(SC(F)F)cc1	12	2	-6	6	-9
CC12CN3CC(C)(CN(C1)C3c1ccc(Br)cc1)C2=O (stereo unspecified)	11	7	12	-3	68*
Cc1ccc(C(=O)N2C(CC(=O)Nc3ccc(Cl)cc3)C(=O)NC3CCCCC32)cc1 (stereo unspecified)	11	50*	11	-3	18
NC(=S)N/N=C/c1coc2cc(Br)ccc2c1=O	2	-2	10	-6	-1
Cc1ccc(Nc2nc(=O)c3cccnc3s2)c(Br)c1	8	-6	6	-1	-1
COc1cc(C2N3CC4(C)CN2CC(C)(C3)C4)ccc1O (stereo unspecified)	6	-1	25	0	-22
CNS(=O)(=O)c1ccc(NS(=O)(=O)c2ccccc2F)cc1	2	-9	-6	-5	1
COc1ccc(Nc2nnc(SC(C(=O)Nc3cc(C)ccc3C)c3ccccc3)s2)cc1 (stereo unspecified)	75*	38	28	30	22
COc1ccc(S(=O)(=O)n2nc(OC(=O)c3ccncc3)cc2N)cc1	7	1	-13	2	1
COc1ccc(S(=O)(=O)N2CCCCC2)cc1NC(=O)CN(C)C1CCCCC1	49*	·	53*	30	19
O=C1CCCC(=O)C1=C1SCCS1	5	0	-9	6	13
O=C(O)CCN1C(=O)C2C3c4ccccc4C(c4ccccc43)[C@@H]2C1=O (stereo partly specified)	46*	23	14	31	30
O=C(Cc1ccc(F)cc1)N/N=C/c1ccncc1	36	30	22	19	55*
Cc1cc(-c2ccn[nH]2)c(C)s1	11	-5	-2	1	·
SMILES	FXIIa inh	Thrombin inh	Calpain2 inh	FXIa inh	KLK5 inh
Brc1ccc(Nc2ncnc3[nH]ncc23)cc1	6	-3	11	2	2
CCn1c(SCC(=O)c2ccc(Cl)cc2)nnc1C(C)C	-3	4	-6	-16	-16
Cc1cccc(C(=O)NC2CCN(S(=O)(=O)c3ccccc3)CC2)c1	14	-6	15	5	2
COc1cc(OC)cc(C(=O)N[C@H](C(=O)Nc2ccc3c(c2)OCO3)C(C)C)c1	1	-13	3	0	3
CCOC(=O)N1CCN(CC(=O)Nc2sccc2C#N)CC1	2	-10	82*	-3	-7
COc1cc(C(=O)Nc2ccc(S(=O)(=O)Nc3nccc(C)n3)cc2)c([N+](=O)[O-])cc1OC	5	-3	4	-2	1
COc1ccc(N(CC(=O)NCC(C)C)S(=O)(=O)c2ccccc2)cc1	8	-7	-10	2	1

Screens: PubChem, several laboratories
